High-throughput results: PubChem, several laboratories
GC-B act: human GC-B receptor activators, primary screen, HEK293 GC-B cells, cGMP TR-FRET, EC30 CNP | 0% at EC30 CNP, 100% saturating CNP | activation, % at 10 µM | 370,000 compounds, 0.11% hits | AID 1920062, 2024;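 active = activation at 10 µM reaching about 35% in either raw or pattern-adjusted values, limit read from the data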
Target sequence (P20594 whole entry, looked up): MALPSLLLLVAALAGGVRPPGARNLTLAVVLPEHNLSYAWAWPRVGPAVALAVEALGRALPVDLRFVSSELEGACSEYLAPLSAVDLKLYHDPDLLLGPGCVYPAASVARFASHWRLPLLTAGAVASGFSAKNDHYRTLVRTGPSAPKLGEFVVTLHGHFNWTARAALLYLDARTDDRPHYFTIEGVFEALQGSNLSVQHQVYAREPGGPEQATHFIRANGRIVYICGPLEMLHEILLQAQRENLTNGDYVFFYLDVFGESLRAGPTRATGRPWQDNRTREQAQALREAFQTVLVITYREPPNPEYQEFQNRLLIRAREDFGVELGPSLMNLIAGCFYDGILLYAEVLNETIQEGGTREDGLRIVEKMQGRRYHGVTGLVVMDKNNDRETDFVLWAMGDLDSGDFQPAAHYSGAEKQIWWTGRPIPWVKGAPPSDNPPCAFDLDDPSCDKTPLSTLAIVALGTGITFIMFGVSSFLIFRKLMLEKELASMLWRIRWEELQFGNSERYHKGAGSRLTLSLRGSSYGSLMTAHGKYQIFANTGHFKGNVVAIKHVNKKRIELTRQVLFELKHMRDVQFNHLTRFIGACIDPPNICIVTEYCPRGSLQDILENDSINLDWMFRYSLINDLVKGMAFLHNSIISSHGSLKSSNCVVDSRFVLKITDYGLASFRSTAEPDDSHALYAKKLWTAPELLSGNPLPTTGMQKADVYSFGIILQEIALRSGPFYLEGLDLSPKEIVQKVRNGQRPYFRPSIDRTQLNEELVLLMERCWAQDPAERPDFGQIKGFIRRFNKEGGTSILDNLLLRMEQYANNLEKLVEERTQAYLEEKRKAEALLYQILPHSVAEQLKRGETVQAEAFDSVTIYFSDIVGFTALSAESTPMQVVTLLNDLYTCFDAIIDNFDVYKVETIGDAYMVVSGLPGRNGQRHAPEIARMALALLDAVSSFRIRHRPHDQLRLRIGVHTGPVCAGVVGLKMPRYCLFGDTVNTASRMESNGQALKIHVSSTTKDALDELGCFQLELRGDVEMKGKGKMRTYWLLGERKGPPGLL
Hep lipid drop: inhibitors of hepatocyte lipid droplet formation, primary screen, imaging, high-throughput imaging, BODIPY stain; AML12 mouse hepatocytes, oleate lipid droplets; inhibition, % at 6.5 µM; 240,000 compounds, 0.4% hits;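 active = lipid droplet intensity inhibited by at least 50%, with more than 500 cells counted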
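material = mouse AML12 hepatocyte cell line, fixed after treatment | also added = 100 µM oleic acid challenge | doses = compound at 6.5 µM only | schedule = overnight exposure | technique = Image-based BODIPY and DAPI two-channel analysis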
JMJD2C inh: inhibitors of GASC-1 histone demethylase, primary screen, biochemical, fluorescence, DELFIA europium; inhibition, % at 2.35 µM; 330,000 compounds, 0.069% hits; GST-JMJD2C(1-420) H3K9me3 demethylation; Lysine-specific demethylase 4C (Homo sapiens), Q9H3R0;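 active = more than half of a compound's replicate wells show inhibition beyond 50%, single wells judged on their own value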;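 also: signal counts dimethyl H3K9 product captured on neutravidin plate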
NR3A LBD binder: binders of NR3A ligand-binding domain, primary screen, biophysical, differential scanning fluorimetry, uHTS; AID 1259313, 2017; NR3A LBD differential scanning fluorimetry, Tm shift; 0% = protein alone, 100% = glycine-bound protein; 340,000 compounds, 2.5% hits; Tm shift relative to glycine control, % at 25 µM;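 active = melting temperature shift of at least 10% of the positive control shift, at one fixed dose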
aDG glyco up: activators of alpha-DG glycosylation, primary screen, uHTS, Pro5-aDG cells, AlphaScreen; alpha-DG glycosylation AlphaScreen (IIH6); 0% Pro5, 100% B10-LARGE cell signal; activation, % at 10 µM; 360,000 compounds, 0.22% hits;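 active = activation of at least 8% versus controls, or a plate z-score of at least 8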;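 also: Pro5 are CHO cells carrying HIG-tagged alpha-DG that lacks glycosylation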
NPR1 activator: GC-A stimulated cGMP production enhancers – HEK293 GC-A cells, cGMP TR-FRET, EC30 ANP, primary screen | activation, % at 10 µM | Atrial natriuretic peptide receptor 1 (Homo sapiens), P16066 | 370,000 compounds, 0.14% hits | 0% at EC30 ANP, 100% saturating ANP; in the data active = activation above about 40%
Hits are given with their value; i = inactive; ? = inconclusive; nt = no result given; ! = repeats disagree. Most compounds without a hit are left out; they make up all but 3% or so of the library.

SMILES | GC-B act | Hep lipid drop | JMJD2C inh | NR3A LBD binder | aDG glyco up | NPR1 activator
O=C(N/N=C/C=C/c1ccc2c(c1)OCO2)c1ccc([N+](=O)[O-])cc1 | i | i | i | i | i | i
COC(=O)[C@]12CCCCC=C1N(Cc1ccc(OC)cc1)C(=O)[C@@H]2CC(=O)N1CCOCC1 | i | nt | nt | nt | nt | i
Cc1cc(/C=N/n2c(COc3ccccc3)nc3ccccc3c2=O)c(O)c([N+](=O)[O-])c1 | i | i | i | 16 | i | i
COC(=O)c1cc(NS(=O)(=O)c2ccc(N3CCCCCC3)c([N+](=O)[O-])c2)cc(C(=O)OC)c1 | i | nt | i | i | i | i
Cc1ccc(CN2CCCCC(NC(=O)Nc3ccccc3F)C2=O)cc1 (stereo not drawn) | i | nt | nt | nt | nt | i
CCCCCCCCN1C(=O)[C@H](CC(=O)NCc2ccc(OC)c(OC)c2)C[C@@]2(C(=O)OCC)CCCC=C12 | i | nt | nt | nt | i | i
COc1ccc2cc(C(=O)N3CCN(c4ccc(F)cc4)CC3)[nH]c2c1 | i | i | i | i | i | i
CC(Nc1nc(-c2ccccc2F)nc2ccccc12)c1ccccc1 (stereo not drawn) | i | nt | i | i | i | i
COC(=O)c1ccc(NC(=S)NCCc2cccc(C)c2)cc1 | i | i | i | 24 | i | i
COc1ccc(/C=C2\C(=O)ON=C2c2ccccc2)cc1 | i | nt | ? | 19 | i | i
COc1ccccc1NS(=O)(=O)c1cc(NC(=O)c2sc3cc(Cl)ccc3c2Cl)ccc1C | i | i | i | i | i | i
O[C@H](COc1cccc(C(F)(F)F)c1)CN1CCC(C(O)(c2ccccc2)c2ccccc2)CC1 | i | nt | nt | nt | nt | i
Fc1cccc(NC(=S)Nc2cccc3ccccc23)c1 | i | i | i | i | i | i
Cc1ccc(Nc2nc(N)c([N+](=O)[O-])c(NCc3ccco3)n2)cc1 | i | i | i | i | i | 41
O=C(O)CN1C(=O)/C(=C\c2cc(Br)ccc2OCc2ccc(Cl)cc2Cl)SC1=S | nt | i | i | 29 | i | nt
CCCOC(=O)c1ccc(O)cc1 | i | nt | i | i | i | i
COc1ccc(OC)c(S(=O)(=O)n2nc(-c3ccccc3)cc2N)c1 | i | nt | i | 22 | i | i
CCCCc1cc(=O)oc2cc(C)cc(OCC(=O)N3C[C@H]4C[C@@H](C3)c3cccc(=O)n3C4)c12 | i | i | i | i | i | i
Cc1ccccc1C(=O)NC1CCCCN(Cc2ccc(Cl)cc2)C1=O (stereo not drawn) | i | nt | nt | nt | nt | i
CCCCCCCCN1C(=O)N2Cc3cc(F)ccc3C2CS1(=O)=O (stereo not drawn) | i | nt | nt | nt | nt | i
COc1ccccc1NC(=O)COC(=O)CCC1CCCC1 | i | nt | i | i | i | i
Nc1cc2nsnc2cc1Br | i | nt | i | i | 6.6 | i
CC(=O)Nc1ccc(CN2CCN(c3cccc(C(F)(F)F)c3)CC2)cc1 | i | i | i | 19.9 | i | i
Cc1cc(NC(C)c2ccccc2)n2ncc(-c3ccccc3)c2n1 (stereo not drawn) | i | i | i | i | i | 49.9
O=[N+]([O-])c1cc(/C=N\O)ccc1Oc1ccc(F)cc1 | i | i | i | 16 | i | i
COc1cccc(NC(=O)CSc2nnc(NC(=O)C3CC3)s2)c1 | i | i | i | 31.0 | i | i
Cc1c(Cl)ccc2c(C(O)CBr)cc(-c3ccccc3)nc12 (stereo not drawn) | i | nt | nt | 32 | i | i
COc1cccc(/C=C2\N=C(SC)SC2=O)c1OC | i | nt | i | i | i | i
COC(=O)c1ccc(NC(=S)NCC2CC2)cc1 | i | i | i | i | i | i
O=C(Nc1ccc(Cl)cc1)c1nc[nH]c1C(=O)NCCCCNC(=O)c1[nH]cnc1C(=O)Nc1ccc(Cl)cc1 | i | nt | i | 26 | i | i
